Results: ChEMBL document CHEMBL1681778, “Synthesis and biological evaluation of 2,4-diaminoquinazoline derivatives as novel heat shock protein 90 inhibitors” (Bioorg Med Chem Lett, 2011)
The source made the active and inactive calls. The rule behind the calls is not given here.

Key:
HCT-116 [1] = test: Cytotoxicity against human HCT116 cells after 2 days by MTT assay; assay type: functional, cell-based; conditions: HCT-116, 48 h
Method in brief: (§1)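 Cells grown in RPMI 1640 with 10% heat-inactivated FBS at 37 °C and 5% CO2. Seeded at 3 × 10³ cells/well, then given a range of sample concentrations in duplicate for two days. Read by MTT-type dye and solubilization/stop solution, left overnight at room temperature to dissolve formazan, with OD at 570 nm.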

HT-29 [2] = test: Cytotoxicity against human HT-29 cells at 10 uM after 2 days by MTT assay; assay type: functional; conditions: HT-29, 48 h
DU-145 [3] = test: Cytotoxicity against human DU145 cells at 10 uM after 2 days by MTT assay; assay type: functional; conditions: DU-145, 48 h
DU-145 [4] = test: Cytotoxicity against human DU145 cells after 2 days by MTT assay; assay type: functional, cell-based; conditions: DU-145, 48 h; method in brief: as §1
[5] = Cytotoxicity against human A375P cells at 10 uM after 2 days by MTT assay; assay type: functional; conditions: 48 h
[6] = Cytotoxicity against human A375P cells after 2 days by MTT assay; assay type: functional, cell-based; conditions: 48 h; method in brief: as §1
HT-29 [7] = test: Cytotoxicity against human HT-29 cells after 2 days by MTT assay; assay type: functional, cell-based; conditions: HT-29, 48 h; method in brief: as §1
HCT-116 [8] = test: Cytotoxicity against human HCT116 cells at 10 uM after 2 days by MTT assay; assay type: functional; conditions: HCT-116, 48 h
MCF7 [9] = test: Cytotoxicity against human MCF7 cells at 10 uM after 2 days by MTT assay; assay type: functional; conditions: MCF7, 48 h
MCF7 [10] = test: Cytotoxicity against human MCF7 cells after 2 days by MTT assay; assay type: functional, cell-based; conditions: MCF7, 48 h; method in brief: as §1
[11] = target: T1, Heat shock protein HSP90 (Homo sapiens) (UniProt P07900+P08238); test: Inhibition of HSP90 in human MCF7 cells assessed as reduction of Her2 protein level at 5 uM after 24 hrs by Western blotting relative to control; assay type: cell-based
Method in brief: (§2)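 MCF-7 cells seeded at 10⁵ cells/well and grown to 60% confluency. Treated with compounds at 5 µM in 0.4% DMSO for 24 h, with DMSO alone as control. Her2 and Hsp70 levels detected by western blot.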

[12] = target: T1, Heat shock protein HSP90 (Homo sapiens); test: Inhibition of HSP90 in human MCF7 cells assessed as induction of HSP70 expression at 5 uM after 24 hrs by Western blotting; assay type: cell-based; method in brief: as §2

Row | SMILES | IC50 (HCT-116 [1]) | inhibition at 10 µM (HT-29 [2]) | inhibition at 10 µM (DU-145 [3]) | IC50 (DU-145 [4]) | inhibition at 10 µM [5] | IC50 [6] | IC50 (HT-29 [7]) | inhibition at 10 µM (HCT-116 [8]) | inhibition at 10 µM (MCF7 [9]) | IC50 (MCF7 [10]) | inhibition [11] | inhibition [12]
1 | Fc1ccc2nc(NCCCCN3CCOCC3)nc(NCc3ccco3)c2c1 | 2.14 µM | 76.8% | 57.6% | 6.46 µM | 62% | 4.44 µM | 1.36 µM | 82% |  |  |  | 
2 | COc1ccc(Nc2nc(NCc3ccco3)c3ccccc3n2)cc1 |  |  |  | 35 µM |  |  | 12.2 µM |  | 64.5% |  |  | 
3 | Fc1ccc2nc(NCCN3CCN(c4cccc(Cl)c4Cl)CC3)nc(NCc3ccco3)c2c1 | 1.01 µM |  |  |  |  | 2.42 µM |  |  | 95.5% |  |  | 
4 | Cc1cccc(N2CCN(CCCNc3nc(NCc4ccco4)c4cc(F)ccc4n3)CC2)c1C | 1.14 µM | 96.7% | 95.9% | 2.66 µM | 97.6% | 2.83 µM | 1.05 µM | 97.3% |  |  |  | 
5 | CN(C)CCCNc1nc(NCc2ccco2)c2ccccc2n1 |  |  |  | 51 µM |  |  | 4.45 µM |  |  |  |  | 
6 | Clc1cccc(N2CCN(CCCCNc3nc(NCc4ccco4)c4ccccc4n3)CC2)c1Cl | 3.2 µM | 94.8% | 94.3% | 3.87 µM |  | 3.75 µM | 3.37 µM | 94.7% | 95.8% | 2.97 µM | > 50% | Active
7 | COc1cccc2c1C(=O)c1c(O)c3c(c(O)c1C2=O)C[C@@](O)(C(=O)CO)C[C@@H]3O[C@H]1C[C@H](N)[C@H](O)[C@H](C)O1 [DOXORUBICIN] |  |  |  |  |  |  | 0.82 µM |  |  |  |  | 
8 | Fc1ccc2nc(NCCCN3CCOCC3)nc(NCc3ccco3)c2c1 | 25.3 µM | 83.1% | 26.7% | > 100 µM |  | 22.5 µM | 9.32 µM | 52.1% |  |  |  | 
9 | c1coc(CNc2nc(NCCCN3CCOCC3)nc3ccccc23)c1 |  |  |  | 79.9 µM |  |  | 23.9 µM |  |  |  |  | 
10 | Fc1ccc2nc(NCCCCN3CCN(c4cccc(Cl)c4Cl)CC3)nc(NCc3ccco3)c2c1 | 0.52 µM | 96.3% | 95.5% | 0.67 µM | 97.3% | 2.65 µM | 0.39 µM | 97.1% |  |  |  | 
11 | Fc1ccc2nc(NCCN3CCOCC3)nc(NCc3ccco3)c2c1 |  | 9.68% | 27.8% |  | 28.6% |  |  | 12.8% |  |  |  | 
12 | c1coc(CNc2nc(NCCN3CCOCC3)nc3ccccc23)c1 |  |  |  |  |  |  |  |  | 95.8% | 2.12 µM |  | 
13 | CCCCCNc1nc(NCc2ccco2)c2cc(F)ccc2n1 | 4.1 µM |  | 83.6% | 7.24 µM |  | 7.34 µM | 4.03 µM | 94.2% | 94.4% |  |  | 
14 | CCN(CC)CCNc1nc(NCc2ccco2)c2ccccc2n1 | 25.9 µM | 75.1% | 28.5% | > 100 µM |  | 34.9 µM | 11.3 µM | 62.6% |  |  |  | 
15 | Clc1cccc(N2CCN(CCCNc3nc(NCc4ccco4)c4ccccc4n3)CC2)c1Cl | 3.36 µM | 94.1% | 93.2% | 3.71 µM |  | 3.36 µM | 3.37 µM | 94.5% | 95.8% | 2.98 µM | > 50% | Active
16 | Cc1cccc(N2CCN(CCCCNc3nc(NCc4ccco4)c4ccccc4n3)CC2)c1C | 0.84 µM | 94.2% | 93.6% | 1.07 µM |  | 3.9 µM | 0.86 µM | 94.3% | 95.8% | 3.14 µM | > 50% | Active
17 | CCCCCNc1nc(NCc2ccco2)c2ccccc2n1 |  |  |  | 11.5 µM |  |  | 6.73 µM |  |  |  |  | 
18 | c1coc(CNc2nc(NCCCN3CCCC3)nc3ccccc23)c1 | 16.1 µM | 87.5% | 40.1% | 35.3 µM |  | 19.4 µM | 6.01 µM | 67.5% |  |  |  | 
19 | Cc1cccc(N2CCN(CCCNc3nc(NCc4ccco4)c4ccccc4n3)CC2)c1C | 0.77 µM | 94% | 91.5% | 0.93 µM |  | 3.04 µM | 0.84 µM | 93.2% | 95.9% | 3.31 µM | < 50% | Active
20 | CCCCNc1nc(NCc2ccco2)c2cccc(F)c2n1 | 1.33 µM |  |  |  |  | 2.63 µM |  |  | 87% |  |  | 
21 | CCCCNc1nc(NCc2ccco2)c2cc(F)ccc2n1 | 4.31 µM | 88.1% | 75.4% | 5.91 µM |  | 8.48 µM | 3.04 µM | 87.8% |  |  |  | 
22 | CCCCNc1nc(NCc2ccco2)c2ccccc2n1 | 5.47 µM | 92.3% | 89.9% | 4.99 µM |  | 9.2 µM | 2.94 µM | 94.8% | 66.7% |  |  | 
23 | c1coc(CNc2nc(NCCCCN3CCOCC3)nc3ccccc23)c1 | 2.1 µM | 68.7% | 52.3% | 6.24 µM | 59.2% | 5.23 µM | 1.34 µM | 79.8% |  |  |  | 
24 | Cc1cccc(N2CCN(CCCCNc3nc(NCc4ccco4)c4cc(F)ccc4n3)CC2)c1C | 0.82 µM | 96.1% | 93.4% | 3.32 µM | 97.5% | 3.28 µM | 1.83 µM | 97.4% | 97.7% | 3.13 µM | < 50% | Active
25 | COc1ccc(Nc2nc(NCc3ccco3)c3cc(F)ccc3n2)cc1 | 6.15 µM | 86.2% | 55.4% | 11.6 µM |  | 7.66 µM | 4.34 µM | 74% |  |  |  | 
26 | CN(C)CCNc1nc(NCc2ccco2)c2ccccc2n1 |  | 21.7% | 20% |  |  |  |  |  |  |  |  | 
27 | CCN(CC)CCNc1nc(NCc2ccco2)c2cc(F)ccc2n1 |  | 27.5% | 26.6% |  | 7.67% |  |  | 26.4% |  |  |  | 
